Results published in ChEMBL document CHEMBL4196072, “Marliolide inhibits skin carcinogenesis by activating NRF2/ARE to induce heme oxygenase-1” (Eur J Med Chem, 2018).
Active and inactive are the calls of the source. The calls are words filed in the database; no cut-off is given here.

Legend:
[1] = biological target: Kelch-like ECH-associated protein 1 (Homo sapiens) (UniProt Q14145); experiment: Binding affinity to Keap1 in human HaCaT cells assessed as induction of NRF2/ARE activation-mediated HO1 expression at 10 uM after 6 to 24 hrs by Western blot analysis; format: cell-based
Sequence of Kelch-like ECH-associated protein 1 (Homo sapiens) (Q14145 whole entry): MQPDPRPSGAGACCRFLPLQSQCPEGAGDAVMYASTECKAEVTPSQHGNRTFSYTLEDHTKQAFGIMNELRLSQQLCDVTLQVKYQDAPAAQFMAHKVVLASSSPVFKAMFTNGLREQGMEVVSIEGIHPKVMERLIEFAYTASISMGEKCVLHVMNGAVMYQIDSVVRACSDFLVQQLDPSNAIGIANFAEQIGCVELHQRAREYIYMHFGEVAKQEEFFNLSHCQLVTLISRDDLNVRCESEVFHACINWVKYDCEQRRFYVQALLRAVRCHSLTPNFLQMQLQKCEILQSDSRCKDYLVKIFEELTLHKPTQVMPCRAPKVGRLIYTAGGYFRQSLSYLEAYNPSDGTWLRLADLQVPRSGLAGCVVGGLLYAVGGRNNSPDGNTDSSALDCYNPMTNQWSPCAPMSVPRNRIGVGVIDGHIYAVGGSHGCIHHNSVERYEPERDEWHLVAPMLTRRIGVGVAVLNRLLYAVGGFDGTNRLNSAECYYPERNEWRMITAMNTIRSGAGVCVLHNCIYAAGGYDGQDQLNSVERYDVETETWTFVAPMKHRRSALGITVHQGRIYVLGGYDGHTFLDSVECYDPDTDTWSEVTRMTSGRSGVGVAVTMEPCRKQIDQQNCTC
How it was run: (§1)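 HaCaT cells were grown in RPMI with 10% FBS and Pen/Strep and treated with agent from DMSO stock (1/1000 dilution), across concentrations for 24 h or over a time course. Cells were lysed in RIPA buffer and protein was measured by BCA. Equal amounts were separated by SDS-PAGE, blotted to PVDF, blocked in 5% milk/PBST, probed overnight at 4°C with HO-1 or NRF2 antibody, and detected by ECL. Actin served as loading control.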

HaCaT [2] = experiment: Cytotoxicity against human HaCaT cells assessed as reduction in cell viability at 10 uM after 24 hrs by MTT method; format: cell-based
How it was run: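 HaCaT cells were seeded at 30,000 per well and exposed to agent at 10 µM for 24 h. After a PBS wash, cells were incubated with MTT (5 mg/ml) for 4 h, lysed in DMSO, and absorbance was read at 560 nm.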

[3] = biological target: Kelch-like ECH-associated protein 1 (Homo sapiens) (UniProt Q14145); experiment: Binding affinity to Keap1 in human HaCaT cells assessed as induction of NRF2/ARE activation-mediated HO1 mRNA expression at 10 uM RT-PCR method; format: cell-based; details: TDE = time-dependent effect
How it was run: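 HaCaT cells were treated at 10 µM (DMSO, 1/1000) for 4, 8 and 12 h. Total RNA was analysed by SYBR real-time RT-PCR with HO-1-specific primers. Cycling was 95 °C for 5 min; 40 cycles of 95 °C 10 s, 59 °C 10 s, 72 °C 20 s; then 95 °C 10 s.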

[4] = biological target: T1, Nuclear factor erythroid 2-related factor 2 (Homo sapiens) (UniProt Q16236); experiment: Binding affinity to NRF2 in human HaCaT cells at 10 nmol by immunoprecipitation assay; format: cell-based
T1 sequence (whole entry): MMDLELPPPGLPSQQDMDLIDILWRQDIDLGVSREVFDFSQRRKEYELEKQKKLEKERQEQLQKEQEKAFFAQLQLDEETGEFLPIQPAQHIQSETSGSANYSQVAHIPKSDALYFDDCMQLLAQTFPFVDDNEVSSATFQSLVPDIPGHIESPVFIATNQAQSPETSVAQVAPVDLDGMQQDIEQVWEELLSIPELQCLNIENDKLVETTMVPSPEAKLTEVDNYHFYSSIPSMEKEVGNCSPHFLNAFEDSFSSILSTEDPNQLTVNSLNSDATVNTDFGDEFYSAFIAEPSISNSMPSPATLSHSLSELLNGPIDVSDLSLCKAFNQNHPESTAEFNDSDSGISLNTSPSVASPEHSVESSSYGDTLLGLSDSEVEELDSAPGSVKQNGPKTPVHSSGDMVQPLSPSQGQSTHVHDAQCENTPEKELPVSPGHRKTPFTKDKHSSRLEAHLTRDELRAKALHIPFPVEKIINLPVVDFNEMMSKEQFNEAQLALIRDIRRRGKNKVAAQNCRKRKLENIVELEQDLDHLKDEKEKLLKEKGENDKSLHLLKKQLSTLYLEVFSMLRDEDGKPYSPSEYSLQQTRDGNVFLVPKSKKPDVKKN
How it was run: (§2)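 Lysate (800 µg) from confluent HaCaT cells in RIPA buffer was mixed with biotin or biotinylated agent (10 nmole each). Pull-down was done with streptavidin-agarose beads overnight at 4°C. Beads were washed in ice-cold PBS, and bound KEAP1 and NRF2 were detected by Western blot.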

[5] = biological target: Kelch-like ECH-associated protein 1 (Homo sapiens) (UniProt Q14145); experiment: Binding affinity to Keap1 in human HaCaT cells at 10 nmol by immunoprecipitation assay; format: cell-based; how it was run: as §2
Mus musculus [6] = experiment: Downregulation of 8-OH-G expression in skin lysates of DMBA/TPA-induced mouse skin carcinogenesis model at 10 umol administered topically 3 times per week up to 10 weeks with TPA starting from 1 week post DMBA treatment by immunofluorescence microscopic method; format: functional, organism-based; details: Zone of skin, Lysate
How it was run: (§3)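 Skin came from the two-stage DMBA/TPA model in hairless mice: DMBA 2 µmole once topically, then TPA 10 nmole ± agent 10 µmole three times weekly. At sacrifice, skin was formalin-fixed and paraffin-embedded. Sections were incubated overnight at 4°C with 8-OH-G or 4-HNE primary antibody, then probed with FITC-conjugated secondary antibody for fluorescence imaging.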

HaCaT [7] = experiment: Cytotoxicity against human HaCaT cells assessed as reduction in cell viability by measuring morphological changes at 10 uM after 24 hrs by phase contrast microscopic method; format: cell-based
How it was run: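 HaCaT cells were exposed to agent or etoposide, and gross cell morphology was examined by phase-contrast microscopy.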

Mus musculus [8] = experiment: Anti-carcinogenic effect in hairless mouse assessed as inhibition of DMBA/TPA-induced papilloma growth at 10 umol administered topically 3 times per week up to 10 weeks with TPA starting from 1 week post DMBA treatment by hematoxylin/eosin staining based phase-contrast microscopic method; format: functional, organism-based
How it was run: (§4)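 Male hairless mice (6 weeks old at purchase, acclimated one week) received a single topical dose of DMBA (2 µmole) or acetone vehicle in week 1. From week 2, the back was treated with TPA (10 nmole) alone or with test agent (10 µmole), three times per week. Papillomas were counted manually at the end of each week. At sacrifice, skin was formalin-fixed, paraffin-embedded and H/E-stained for phase-contrast imaging.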

[9] = biological target: Kelch-like ECH-associated protein 1 (Mus musculus) (UniProt Q9Z2X8); experiment: Binding affinity to Keap1 in NRF2+/+ MEF assessed as induction of NRF2/ARE activation-mediated HO1 expression at 10 uM after 24 hrs by Western blot analysis; format: cell-based
Sequence of Kelch-like ECH-associated protein 1 (Mus musculus) (Q9Z2X8 whole entry): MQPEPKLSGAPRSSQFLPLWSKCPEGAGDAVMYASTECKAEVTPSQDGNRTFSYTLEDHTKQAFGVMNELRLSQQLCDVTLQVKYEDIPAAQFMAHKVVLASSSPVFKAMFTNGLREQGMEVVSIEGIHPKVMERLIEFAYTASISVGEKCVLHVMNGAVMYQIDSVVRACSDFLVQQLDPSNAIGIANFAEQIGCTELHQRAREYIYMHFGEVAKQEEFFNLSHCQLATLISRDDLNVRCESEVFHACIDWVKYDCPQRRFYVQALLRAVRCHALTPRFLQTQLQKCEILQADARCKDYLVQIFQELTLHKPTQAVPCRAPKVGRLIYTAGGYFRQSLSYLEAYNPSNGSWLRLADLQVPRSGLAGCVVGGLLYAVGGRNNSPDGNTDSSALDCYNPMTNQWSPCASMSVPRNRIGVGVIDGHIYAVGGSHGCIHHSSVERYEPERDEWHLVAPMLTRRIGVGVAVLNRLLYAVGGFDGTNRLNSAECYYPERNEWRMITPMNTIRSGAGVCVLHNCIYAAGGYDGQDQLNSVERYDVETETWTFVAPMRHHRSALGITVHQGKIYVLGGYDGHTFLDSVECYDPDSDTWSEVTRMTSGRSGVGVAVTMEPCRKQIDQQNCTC

[10] = biological target: Kelch-like ECH-associated protein 1 (Mus musculus) (UniProt Q9Z2X8); experiment: Binding affinity to Keap1 in NRF2-/- MEF assessed as induction of HO1 expression at 10 uM after 24 hrs by Western blot analysis; format: cell-based
Mus musculus [11] = experiment: Anti-carcinogenic effect in hairless mouse assessed as inhibition of number of DMBA/TPA-induced papilloma formation at 10 umol administered topically 3 times per week up to 10 weeks with TPA starting from 1 week post DMBA treatment; format: functional, organism-based; how it was run: as §4
Mus musculus [12] = experiment: Upregulation of HO-1 expression in skin lysates of mouse at 10 umole applied topically up to 24 hrs by Western blot analysis; format: functional, organism-based; details: Zone of skin, Lysate
Mus musculus [13] = experiment: Upregulation of GCLC expression in skin lysates of mouse at 10 umole applied topically up to 24 hrs by Western blot analysis; format: functional, organism-based; details: Zone of skin, Lysate
Mus musculus [14] = experiment: Upregulation of NRF2 expression in skin lysates of mouse at 10 umole applied topically up to 24 hrs by Western blot analysis; format: functional, organism-based; details: Zone of skin, Lysate
[15] = biological target: Kelch-like ECH-associated protein 1 (Mus musculus) (UniProt Q9Z2X8); experiment: Binding affinity to Keap1 in NRF2+/+ MEF assessed as induction of NRF2/ARE activation-mediated HO1 expression at 10 uM up to 8 hrs by RT-PCR method; format: cell-based
HaCaT [16] = experiment: Cell cycle arrest in human HaCaT cells assessed as accumulation at G1/S phase at 10 uM after 24 hrs by propidium iodide staining based flow cytometry
How it was run: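 HaCaT cells were exposed to agent for 24 h, with etoposide as positive control. Cells (1x10⁶ per group) were fixed in PBS/70% EtOH (3:7), washed, stained with propidium iodide (20 µg/ml), and G1/S distribution was measured by flow cytometry.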

HaCaT [17] = experiment: Induction of apoptosis in human HaCaT cells assessed as increase in cleaved PARP protein expression at 10 uM after 6 to 24 hrs by Western blot analysis; format: cell-based
How it was run: (§5)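 HaCaT cells were exposed to agent or etoposide for various times. RIPA lysates were analysed by SDS-PAGE and Western blot with cleaved caspase-3 and cleaved PARP antibodies, with ECL detection and actin as loading control.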

[18] = biological target: Kelch-like ECH-associated protein 1 (Homo sapiens) (UniProt Q14145); experiment: Binding affinity to Keap1 in human HaCaT cells assessed as activation of NRF2 by measuring nuclear translocation of NRF2 at 10 uM after 6 to 12 hrs by immunofluorescence assay; format: cell-based
How it was run: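 Confluent HaCaT cells on glass were exposed to agent for 6 h and 12 h, blocked with 1% BSA for 30 min, and fixed with paraformaldehyde. They were incubated overnight at 4°C with NRF2 antibody, then with FITC-conjugated secondary antibody, and imaged by confocal microscopy.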

HaCaT [19] = experiment: Induction of apoptosis in human HaCaT cells assessed as increase in cleaved caspase-3 protein expression at 10 uM after 6 to 24 hrs by Western blot analysis; format: cell-based; how it was run: as §5
[20] = biological target: Kelch-like ECH-associated protein 1 (Homo sapiens) (UniProt Q14145); experiment: Binding affinity to Keap1 in human HaCaT cells assessed as induction of NRF2/ARE activation-mediated HO1 expression at 1 to 10 uM after 24 hrs by Western blot analysis; format: cell-based; how it was run: as §1
Mus musculus [21] = experiment: Downregulation of 4-HNE expression in skin lysates of DMBA/TPA-induced mouse skin carcinogenesis model at 10 umol administered topically 3 times per week up to 10 weeks with TPA starting from 1 week post DMBA treatment by immunofluorescence microscopic method; format: functional, organism-based; details: Zone of skin, Lysate; how it was run: as §3
[22] = biological target: Kelch-like ECH-associated protein 1 (Homo sapiens) (UniProt Q14145); experiment: Binding affinity to Keap1 in human HaCaT cells assessed as induction of NRF2/ARE activation-mediated HO1 expression at 10 uM by Western blot analysis; format: cell-based; details: TDE = time-dependent effect; how it was run: as §1
[23] = biological target: Kelch-like ECH-associated protein 1 (Mus musculus) (UniProt Q9Z2X8); experiment: Binding affinity to Keap1 in NRF2-/- MEF assessed as induction of NRF2/ARE activation-mediated HO1 expression at 10 uM up to 8 hrs by RT-PCR method; format: cell-based
Mus musculus [24] = experiment: Anti-carcinogenic effect in hairless mouse assessed as inhibition of incidence of DMBA/TPA-induced papilloma formation at 10 umol administered topically 3 times per week up to 10 weeks with TPA starting from 1 week post DMBA treatment; format: functional, organism-based; how it was run: as §4

## CCCCCCCCCCCCC/C=C1\C(=O)O[C@@H](C)[C@H]1O
[1]
  Activity: Active

## CCCCCCCCCCCCCC[C@@H]1C[C@H](O)OC1=O
[1]
  Activity: inactive

## CCCCCCCCCCCCC/C=C1/C(=O)O[C@@H](C)[C@@H]1O
[1]
  Activity: Active

## CCCCC/C=C1/C(=O)O[C@@H](C)[C@H]1O
[1]
  Activity: inactive

## CCC/C=C1/C(=O)O[C@@H](C)[C@H]1O
[1]
  Activity: inactive

## CCCCCCCCCCCCC/C=C1/C(=O)O[C@@H](C)[C@H]1OC(=O)CC(C)C
[1]
  Activity: inactive

## CCCCCCCCCCC/C=C1/C(=O)O[C@@H](C)[C@H]1O
HaCaT [2]
  Activity: Non-Toxic
[1]
  Activity: Active
[3]
  Activity: Tde

## CCCCCCCCCCCCCC[C@H]1C(=O)O[C@@H](O)[C@H]1O
[1]
  Activity: inactive

## C[C@@H]1OC(=O)/C(=C/CCCCCCCCCCCCNC(=O)CCCC[C@@H]2SC[C@@H]3NC(=O)N[C@@H]32)[C@@H]1O
[4]
  Activity: inactive
[5]
  Activity: Active

## CCCCCCCCCCCCC/C=C1/C(=O)O[C@@H](C)[C@H]1O
HaCaT [2]
  Activity: Non-Toxic
Mus musculus [6]
  Activity: Active
HaCaT [7]
  Activity: Non-Toxic
Mus musculus [8]
  inhibition: Active
[9]
  Activity: Active
[10]
  Activity: inactive
Mus musculus [11]
  inhibition: Active
Mus musculus [12]
  Activity: Active
Mus musculus [13]
  Activity: Active
Mus musculus [14]
  Activity: Active
[15]
  Activity: Active
HaCaT [16]
  Activity: Non-Toxic
HaCaT [17]
  Activity: Non-Toxic
[18]
  Activity: Active
HaCaT [19]
  Activity: Non-Toxic
[20]
  Activity: Active
Mus musculus [21]
  Activity: Active
[22]
  Activity: Tde
[23]
  Activity: inactive
Mus musculus [24]
  inhibition: Active

## CCCCCCCCCCCC/C=C1/C(=O)O[C@@H](C)[C@H]1O
HaCaT [2]
  Activity: Non-Toxic
[1]
  Activity: Active
Mus musculus [12]
  Activity: Active
Mus musculus [13]
  Activity: Active
Mus musculus [14]
  Activity: Active
[3]
  Activity: Tde

## CCCCCCCCC/C=C1/C(=O)O[C@@H](C)[C@H]1O
HaCaT [2]
  Activity: Non-Toxic
[1]
  Activity: Active
[3]
  Activity: Tde

## CCCCCCCCCC/C=C1/C(=O)O[C@@H](C)[C@H]1O
HaCaT [2]
  Activity: Non-Toxic
[1]
  Activity: Active
[3]
  Activity: Tde

## CCCCCCCCCCCCC/C=C1\C[C@H](C)OC1=O
[1]
  Activity: inactive
